Measured values published in ChEMBL document CHEMBL3244138, “New antiarrhythmic agents. 3. Primary beta-amino anilides” (J Med Chem, 1979).
The source made the active and inactive calls. No cut-off for these calls is given here.

How the values were obtained:
Mus musculus [1] = test: Toxicity in mouse assessed as ataxia at 100 mg/kg, sc measured up to 20 mins; assay type: organism-based; set-up: dose 100 mg/kg, route subcutaneous; settings: in vivo
Outline: (§1)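 Preliminary screen: drug dissolved in 0.9% saline and given subcutaneously at 100 mg/kg to groups of 10 mice. Animals were watched for 20 min for ataxia, convulsions, loss of righting reflex or death. Each sign was recorded as the number of animals affected out of 10 tested.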

Mus musculus [2] = test: Toxicity in mouse assessed as convulsion at 100 mg/kg, sc measured up to 20 mins; assay type: organism-based; set-up: dose 100 mg/kg, route subcutaneous; settings: in vivo; outline: as §1
Mus musculus [3] = test: Toxicity in mouse assessed as loss of righting reflex at 100 mg/kg, sc measured up to 20 mins; assay type: organism-based; set-up: dose 100 mg/kg, route subcutaneous; settings: in vivo; outline: as §1
Mus musculus [4] = test: Toxicity in mouse assessed as mortality at 100 mg/kg, sc measured up to 20 mins; assay type: organism-based; set-up: dose 100 mg/kg, route subcutaneous; settings: in vivo; outline: as §1
Mus musculus [5] = test: Antiarrhythmic activity in sc dosed mouse assessed as protection against chloroform-induced fibrillation; assay type: functional; settings: Heart
Outline: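 Mice (10 per dose) got at least three sc doses in 0.9% saline, chosen for low to high protection. After 20 min, chloroform vapour was given until respiration stopped, then fibrillation versus coordinated ventricular contraction was scored visually.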

Mus musculus [6] = test: Ratio of lidocaine ED50 to compound ED50 for antiarrhythmic activity sc dosed mouse assessed as protection against chloroform-induced fibrillation; assay type: functional, Heart
Mus musculus [7] = test: Antiarrhythmic activity in mouse assessed as protection against chloroform-induced fibrillation at 100 mg/kg, sc; assay type: functional, organism-based; set-up: dose 100 mg/kg; settings: Heart
Outline: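 Preliminary screen: single 100 mg/kg sc dose in 0.9% saline to 10 mice. After 20 min, each mouse was held in chloroform-saturated air until respiration ceased, and the thorax was opened at once. A mouse counted as protected if ventricular contractions were coordinated rather than fibrillating. Read-out is the number protected of 10.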

Mus musculus [8] = test: Toxicity in mouse assessed as ataxia at 200 mg/kg, sc measured up to 20 mins; assay type: organism-based; set-up: dose 200 mg/kg, route subcutaneous; settings: in vivo
Outline: (§2)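 Mice (10 per dose) received drug sc in 0.9% saline and were watched for 20 min for ataxia, convulsions, loss of righting reflex and death, before chloroform exposure. Read-out is the number affected of 10 tested.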

Mus musculus [9] = test: Toxicity in mouse assessed as loss of righting reflex at 200 mg/kg, sc measured up to 20 mins; assay type: organism-based; set-up: dose 200 mg/kg, route subcutaneous; settings: in vivo; outline: as §2
Canis familiaris [10] = test: Antiarrhythmic activity in left anterior descending coronary artery ligated myocardial infarction model of dog assessed as clearing value of ventricular ectopic beats at 0.5 mg/kg/min, iv; assay type: functional, Canis lupus familiaris, Heart
Outline: (§3)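 Dogs with myocardial infarction from two-step ligation of the left anterior descending coronary artery were studied the day after ligation and given a drug infusion. Control percent ventricular ectopic beats, ventricular rate (beats/min) and mean arterial pressure (mmHg) were taken before infusion. Clearing values and dose were taken at the time of lowest ectopic-beat incidence; results are means and SD of 3–14 experiments.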

Canis familiaris [11] = test: Antiarrhythmic activity in left anterior descending coronary artery ligated myocardial infarction model of dog assessed as clearing value of ventricular rate at 0.5 mg/kg/min, iv; assay type: functional, Canis lupus familiaris, Heart; outline: as §3
Canis familiaris [12] = test: Antiarrhythmic activity in left anterior descending coronary artery ligated myocardial infarction model of dog assessed as mean arterial blood pressure at 0.5 mg/kg/min, iv; assay type: functional, Canis lupus familiaris; outline: as §3
Canis familiaris [13] = test: Antiarrhythmic activity in iv dosed left anterior descending coronary artery ligated myocardial infarction model of dog assessed as dose required for reduction of ectopic beats to <= 5%; assay type: functional, Canis lupus familiaris, Heart; outline: as §3
Canis familiaris [14] = test: Toxicity in iv dosed left anterior descending coronary artery ligated myocardial infarction model of dog assessed as dose required to cause toxic effect; assay type: organism-based, Canis lupus familiaris; settings: in vivo
Canis familiaris [15] = test: Toxicity in left anterior descending coronary artery ligated myocardial infarction model of dog at […], iv; assay type: organism-based, Canis lupus familiaris; settings: in vivo
Canis familiaris [16] = test: Toxicity in iv dosed left anterior descending coronary artery ligated myocardial infarction model of dog assessed as dose required to cause convulsion; assay type: organism-based, Canis lupus familiaris; settings: in vivo
Canis familiaris [17] = test: Cardiovascular toxicity in iv dosed left anterior descending coronary artery ligated myocardial infarction model of dog; assay type: organism-based, Canis lupus familiaris; settings: in vivo
Canis familiaris [18] = test: Toxicity in iv dosed left anterior descending coronary artery ligated myocardial infarction model of dog at 0.20 mmol/kg, iv; assay type: organism-based, Canis lupus familiaris; settings: in vivo
Canis familiaris [19] = test: Toxicity in iv dosed left anterior descending coronary artery ligated myocardial infarction model of dog at 0.25 mmol/kg, iv; assay type: organism-based, Canis lupus familiaris; settings: in vivo
[20] = Oral bioavailability in dog; assay type: ADME, organism-based, Canis lupus familiaris; settings: in vivo
Canis familiaris [21] = test: Toxicity in iv dosed left anterior descending coronary artery ligated myocardial infarction model of dog assessed as dose required to cause death; assay type: organism-based, Canis lupus familiaris; settings: in vivo
Outline: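 Baseline ectopic beats, ventricular rate and mean arterial pressure were recorded before drug infusion. Infusion was stopped at a toxic level, and the cumulative dose in mmol/kg causing death was recorded.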

Row | SMILES | Activity (Mus musculus [1]) | Activity (Mus musculus [2]) | Activity (Mus musculus [3]) | Activity (Mus musculus [4]) | ED50 (Mus musculus [5]) [µmol/kg] | Ratio ED50 (Mus musculus [6]) | Activity (Canis familiaris [10]) [%] | Activity (Canis familiaris [11]) [bpm] | Activity (Canis familiaris [12]) [mmHg] | Activity (Canis familiaris [13]) [mmol/kg] | also measured
1 | CCN(C(=O)CC(C)N)c1c(C)cccc1C.O.O=C(O)C(O)C(O)C(=O)O (centres undefined) | Toxic | Toxic |  |  |  |  |  |  |  |  | 
2 | CCC(N)CC(=O)Nc1c(C)cccc1C.Cl (centres undefined) | Non-toxic | Non-toxic | Non-toxic | Non-toxic | 380 | 0.7 |  |  |  |  | 
3 | Cc1cccc(C)c1N(C)C(=O)CCN.Cl.O | Non-toxic | Non-toxic | Non-toxic | Non-toxic |  |  |  |  |  |  | Activity (Mus musculus [7]): inactive; Activity (Mus musculus [8]): Toxic; Activity (Mus musculus [9]): Non-toxic
4 | CCc1cccc(C)c1NC(=O)CC(C)N.Cl (centres undefined) | Non-toxic | Non-toxic | Non-toxic | Non-toxic | 540 | 0.5 |  |  |  |  | 
5 | CCN(CC)CC(=O)Nc1c(C)cccc1C [LIDOCAINE] | Toxic | Toxic | Toxic | Non-toxic | 260 | 1 | 4 | 133 | 101 | 0.21 | Activity (Mus musculus [7]): Active; Activity (Canis familiaris [14]): 0.27 mmol/kg
6 | Cc1cccc(C)c1NC(=O)CCN.Cl | Non-toxic | Non-toxic | Non-toxic | Non-toxic | 560 | 0.5 | 5 | 120 | 85 | 0.23 | Activity (Canis familiaris [15]): Non-toxic
7 | CCN(CC)CCC(=O)Nc1c(C)cccc1C | Toxic |  | Non-toxic | Non-toxic | 280 | 0.9 | 15 | 132 | 115 | 0.01 | Activity (Canis familiaris [16]): 0.04 mmol/kg; Activity (Canis familiaris [17]): Toxic; Activity (Canis familiaris [18]): Toxic; Activity (Canis familiaris [19]): Toxic
8 | Cc1cccc(C)c1N(C)C(=O)CC(C)N.O.O=C(O)C(O)C(O)C(=O)O (centres undefined) | Toxic |  | Non-toxic | Non-toxic |  |  |  |  |  |  | 
9 | Cc1cccc(C)c1NC(=O)CC(C)N.Cl (centres undefined) | Non-toxic | Non-toxic | Non-toxic | Non-toxic | 460 | 0.6 | 0 | 148 | 97 | 0.1 | Activity (Canis familiaris [14]): 0.33 mmol/kg; bioavailability [20]: > 90%
10 | CCc1cccc(C)c1NC(=O)CCN.Cl | Non-toxic | Non-toxic | Non-toxic | Non-toxic | 1990 | 0.1 |  |  |  |  | 
11 | Cc1cccc(C)c1NC(=O)C(C)N (centres undefined) [TOCAINIDE] |  | Non-toxic | Non-toxic | Non-toxic | 1300 | 0.2 | 2 | 148 | 108 | 0.32 | Activity (Canis familiaris [14]): 0.3 mmol/kg
12 | Cc1cccc(C)c1NC(=O)CC(C)(C)N.Cl | Non-toxic | Non-toxic | Non-toxic | Non-toxic | 250 | 1 | 39 | 138 | 95 | 0.04 | Activity (Canis familiaris [21]): 0.17 mmol/kg
